A short description of the series: Toxicity liver stage against HepG2, at 10uM. Type of series: cell-based. Also noted: test concentration 10 uM, cell line HepG2-A16-CD81EGFP. The settings on record: human, HepG2-A16-CD81EGFP cells; read-out: INHIBITION
In outline:
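Uninfected HepG2-A16-CD81EGFP cells, 3 × 10^3 per well, 1536-well, plated on prespotted compound at 10 μM final, parasite-free screening media added to match infected plates; puromycin 10 μM positive, DMSO 0.5% negative; run in parallel with 48 h PbLuc assay at 37 °C, 5% CO2; viability by CellTiter-Glo luminescence, normalized to controls.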
For `CC(=O)Nc1ccc2c(c1)nc1n2[C@@H](CNCc2ccccc2)COC1`, the cytotoxicity at 10 µM is -10.2%. Consider `COc1ccccc1-c1nnc([C@H]2CCN(C(=O)C3CC3)C2)o1`, for which the cytotoxicity at 10 µM stood at 0.734%. In the case of `Cc1ccc(-c2noc([C@@H]3Cc4nc[nH]c4CN3)n2)cc1` it was 0.676%; in that of `CCCNC(=O)Nc1ccc2c(c1)N(S(=O)(=O)CC)CC2`, 1.97%; in that of `Cc1nnc(SCC(=O)Nc2csc3nc(=O)c(C)nn23)s1`, 10.8%. In the case of `O=S1(=O)CCC(S(=O)(=O)c2cccc(S(=O)(=O)N3CCCC3)c2)C1` (stereo not drawn) it was 3.45%; in that of `CS(=O)(=O)N1CCC(C(=O)N2CCC(Cn3cccn3)CC2)CC1`, -10.2%; in that of `O=C(Nc1ccc(CC(=O)N2CCCC2)cc1)NC1CC1`, -2.16%. In the case of `COc1cc(NC(=O)NCc2cc(C)oc2C)cc(OC)c1` it was 5.24%; in that of `O=C(NCC1(O)CCc2ccccc2C1)c1cccs1` (stereo not drawn), 13.8%. With `CN(C)CCOCc1nnc2n1CCN(c1cnccn1)CC2`, the cytotoxicity at 10 µM was 5.62%. The value for `CN(C)c1ncnc2c1CCN(c1ccccc1)CC2` was 13.4%; that for `CN1CCCN(C(=O)c2nc3c(s2)CCCN3CC2CC2)CC1` was 10%; that for `Cn1cnc(S(=O)(=O)N2CCO[C@H]3[C@@H](OCC4CC4)CC[C@@H]32)c1` was 7.74%. The value for `O=C(c1c2c(N3CCCC3)ncnc2n2ccccc12)N1CCOCC1` was 9.49%; that for `CCCN1CCC2(Cc3ccccc3NC2=O)C1` (stereo not drawn) was 14.5%; that for `CSc1ccc(-n2nnc(C(=O)O)c2-c2ccccn2)cc1` was -3.01%. The value for `O=C1CC(c2ccc(Cl)c(Cl)c2)c2c(n3ccsc3nc2=O)N1` (stereo not drawn) was -0.839%. As for `Cc1nn(-c2ccccc2)c2c1c(C(F)F)cc(=O)n2CC(=O)O`, the cytotoxicity at 10 µM was determined as 7.73%. The value for `O=C(NCCCO)C1(CC2CC(c3ccc(F)cc3)=NO2)CCOCC1` (stereo not drawn) was 1.41%; that for `CN1CCN([C@@H]2CN(C(=O)c3cc4ccc(F)cc4[nH]3)C[C@H]2O)CC1` was -10.4%. In the case of `COc1cc(CCC(=O)N2CCC(c3cnccn3)CC2)on1` it was 3.1%; in that of `c1cnc(Nc2cc(CCC3CCNCC3)ccn2)cn1`, 55.7%. In the case of `O=C(CO)N1CCC(CCc2ccnc(Nc3cnccn3)c2)CC1` it was -0.459%.

On to `CCN(Cc1ccncc1)CC1(O)CCN(C(=O)c2cnn(C)c2)C1` (stereo not drawn), for which the cytotoxicity at 10 µM is -26.9%. The value for `Cn1ccc(C(=O)N2CCCC(c3cc(O)n(C)n3)C2)n1` (stereo not drawn) was -13.7%; that for `CCC(=O)N1CCC(Cc2ccccc2-c2ccccc2)(C(N)=O)C1` (stereo not drawn) was -0.105%; that for `CC(=O)N1CCC(Cc2cnc(-c3c(C)n[nH]c3C)cn2)C1` (stereo not drawn) was -1.88%.

In the case of `O=C(NCc1cccnc1)Nc1ccn(CC(F)F)n1`, the cytotoxicity at 10 µM was found to be 1.68%. The value for `CCN(CC)C(=O)NC(C)c1ccc(Oc2cccnc2)c(F)c1` (stereo not drawn) was 17.4%; that for `Cc1cc(C)n(C2CN(CCC(=O)NCCc3ccccc3)C2)n1` was 11.8%. In the case of `Cc1cscc1-c1nc(C2CCOC2)no1` (stereo not drawn) it was 8.4%. In the case of `CNS(=O)(=O)c1cccc(C(C)NCc2ccsc2)c1` (stereo not drawn) it was 2.45%; in that of `Cc1nc(CN2CCc3cnc(C(C)C)nc3C2)oc1C`, 0.479%; in that of `CN(Cc1cccc(Cl)c1)C(=O)Cn1nc(-c2ccc(F)cc2)oc1=O`, -19.9%. Take `Cc1nn(CC(=O)Nc2ccc(F)cc2)c(N)c1C#N`: the cytotoxicity at 10 µM stood at 13.3%.

In the case of `Cc1cc(S(C)(=O)=O)c(C)c(S(=O)(=O)N2CCCCCC2)c1`, the cytotoxicity at 10 µM was 14.1%. The value for `CC(C)OCCS(=O)(=O)c1nccn1-c1cccc(F)c1` was -3.3%; that for `NS(=O)(=O)CCN(CCc1cccc(F)c1)C1CCCC1` was -6.08%.

On to `COCCN(CCOC)C(=O)c1cc(F)cc2[nH]cnc12`, for which the cytotoxicity at 10 µM is -8%. In the case of `Cn1ncc2cnn(CC(O)COc3cccc4[nH]ccc34)c2c1=O` (stereo not drawn), the cytotoxicity at 10 µM is 13.2%. In the case of `N#Cc1ccccc1CN(CCO)Cc1ccsc1` it was 18.4%; in that of `O=C(c1ncoc1-c1ccco1)N1CCCN(c2nccs2)CC1`, 2.99%; in that of `CCNC(=O)COc1ccccc1N1CCCC(C)C1` (stereo not drawn), 8.06%.

On to `CCOCc1ccccc1NC(=O)NC1CCN(c2ccccc2)C1` (stereo not drawn), for which the cytotoxicity at 10 µM is -6.31%. The value for `CCN(C(=O)CCn1cccn1)C1CC1` was -6.16%; that for `Cc1ccc(NC(C)C(=O)NCc2cccs2)cc1C` (stereo not drawn) was -16.4%; that for `CC(C)(C)NC(=O)C1CSCN1S(=O)(=O)c1cccc(F)c1` (stereo not drawn) was -16.7%. The value for `CC(C)S(=O)(=O)NCC1CCCN(C(=O)c2ccc3c(c2)OCCO3)C1` (stereo not drawn) was -35.2%; that for `CCc1c(C)nn(CC(=O)NC(C(=O)O)c2c(C)n[nH]c2C)c1C` (stereo not drawn) was 5.79%. The value for `CCC(Nc1cccc(OC)c1)C(=O)NCc1ccc2c(c1)OCO2` (stereo not drawn) was -1.11%; that for `COc1cccc(CC2CN(C3CCCCC3)CCO2)c1` (stereo not drawn) was -11.9%. On to `CC(=O)c1ccc(N2CCN(C(=O)c3cc(C(C)C)nn3C)CC2)cc1`, for which the cytotoxicity at 10 µM was found to be 11%.

As to `CNc1nc(C(=O)N2CCC3(CCCN(CCOC)C3=O)C2)cs1` (stereo not drawn), the cytotoxicity at 10 µM stood at 7.55%.

Turning to `O=c1[nH]cnc2c1CCN(S(=O)(=O)c1ccc(Cl)cc1)C2`, the cytotoxicity at 10 µM was -1.68%. Take `OC1(CNCCN2CCc3ccccc32)CNCCOC1` (stereo not drawn): the cytotoxicity at 10 µM stood at 10.7%. In the case of `COc1ccc(CCNCc2ccco2)cc1OC` it was -0.0184%. The value for `CN(Cc1noc2c1CCCC2)C(=O)Nc1ccc2oc(=O)n(C)c2c1` was -2.36%.

With `COc1ccc(CN2CCC3(CCCN(C)C3=O)C2)c(Cl)c1OC` (stereo not drawn), the cytotoxicity at 10 µM is -1.24%.

Regarding `CN1CCn2nc(-c3nc4ccccc4n3C)cc2C1`, the cytotoxicity at 10 µM is -6.99%. Consider `COCc1nc(CN2CC(C)(c3ccccc3)CCC2=O)no1` (stereo not drawn), for which the cytotoxicity at 10 µM turned out to be 4.85%.

For the molecule `CCc1c(C)nc(C)nc1N1CCC(NCCSc2nnnn2C)CC1`, the cytotoxicity at 10 µM is -15.9%. The value for `CN(CCc1ccccn1)c1cc(N2CCCCC2)ncn1` was 3.61%; that for `O=S(=O)(Cc1ccccc1F)NCCCN1CCCCC1` was 17.3%; that for `CCOc1ccccc1OC1CCN(Cc2ccn(C)c(=O)c2)CC1` was 3.91%. The value for `CC(C)C(NC(=O)NCCNc1cnccn1)c1cccs1` (stereo not drawn) was 0.0264%; that for `Cc1cc(C)n(CC2CN(CC(=O)NC3CCOCC3)CCO2)n1` (stereo not drawn) was -11.1%.

With `COc1cc(CCC(=O)NCC2CC2)ccc1OCC(F)(F)F`, the cytotoxicity at 10 µM was -4.81%. The value for `O=C(c1ccco1)N1CCCC(c2cc(C(F)(F)F)[nH]n2)C1` (stereo not drawn) was -16.1%. In the case of `CCc1nc(CN(C(C)=O)C2CCN(CCc3cccs3)C2)no1` (stereo not drawn) it was -4.62%. In the case of `O=C(CN1CCCC1Cn1cncn1)NCCOc1ccccc1` (stereo not drawn) it was -7.52%; in that of `NC(=O)c1cccc(OCC(=O)N2CCCC(n3ccnc3)C2)c1` (stereo not drawn), -9.37%; in that of `CCn1c(C)nnc1CN(C)C1CCN(Cc2nnc(C3CC3)o2)C1` (stereo not drawn), -11.6%.

In the case of `CCN(CC1CCOC1)C(=O)Nc1ccc(N2CCOCC2)nc1` (stereo not drawn), the cytotoxicity at 10 µM is -2.45%. The value for `CCc1nc(CN(C)C2CCN(CCC(=O)N3CCCCC3)C2)no1` (stereo not drawn) was -13.4%.

In the case of `Cc1cc(C2CCCN2C(=O)NCc2c(C)cc(C)[nH]c2=O)on1` (stereo not drawn), the cytotoxicity at 10 µM is -9.54%. In the case of `Cc1cc(C)n(CC2CN(CC(=O)Nc3c(C)n[nH]c3C)CCO2)n1` (stereo not drawn) it was -9.86%; in that of `CN(Cc1nc(N)c2ccccc2n1)C1CCCN(c2cccnn2)C1` (stereo not drawn), -12.2%. Regarding `CCc1nc2n(n1)CC(NCc1ncc(-c3ccccc3)o1)CC2` (stereo not drawn), the cytotoxicity at 10 µM was -3.91%. In the case of `O=C(c1cc(C2CC2)[nH]n1)N1CCN(Cc2ccsc2)CC1` it was -9.04%; in that of `Cc1ccc(S(=O)(=O)N2CCOc3ccccc32)cc1C(N)=O`, 7.91%; in that of `Cc1nccn1C1CCCN(C(=O)COCC(F)(F)F)C1` (stereo not drawn), -12.1%. In the case of `O=C(c1ccc(-n2ccnc2)nc1)N1CCCC(n2cccn2)C1` (stereo not drawn) it was -5.13%; in that of `Cc1nc(C2CCCN(C(=O)c3ccco3)C2)no1` (stereo not drawn), 0.529%. In the case of `c1ccc(-n2ccc(CN3CCCC3Cn3cccn3)n2)cc1` (stereo not drawn) it was -2.48%. As to `Cc1cc(C)n(CC2CN(Cc3nc(-c4ccco4)no3)CCO2)n1` (stereo not drawn), the cytotoxicity at 10 µM was -6.58%.

Consider `CCN(Cc1cccc2c1OCO2)C(=O)NC1CC1`, for which the cytotoxicity at 10 µM was -9.48%. In the case of `Cc1ncc(CNCC2CCCN2c2cccnn2)s1` (stereo not drawn) it was 1.97%.

In the case of `O=C(Cc1ccc2c(c1)OCCO2)N1CCCC(n2cccn2)C1` (stereo not drawn), the cytotoxicity at 10 µM stood at 7%. Take `CCN1c2ccc(-c3cncn3CCCn3ccnc3C)cc2CC1C` (stereo not drawn): the cytotoxicity at 10 µM is -1.25%. The value for `CO[C@H]1CN(C(=O)c2ccccn2)[C@@H]2CCCO[C@H]12` was 3.52%; that for `Cn1cc(CN2CCCC23CCN(C(=O)c2ccncc2)CC3)cn1` was -3.51%; that for `Cn1ccnc1C(=O)N1CCC2(CCCN2CC2CC2)CC1` was 8.31%. In the case of `CCOc1ncnc2c1CCN(Cc1cccs1)CC2` it was 10.2%; in that of `O=C(N1CCOCC1)[C@@]12CCO[C@@H]1CCN(Cc1ccccc1F)C2`, 2.99%; in that of `Cn1cc(CN2CCC3(CC2)CC(c2ccncc2)C(=O)N3)cn1` (stereo not drawn), 1.75%. In the case of `CCc1cnc(N2CCc3ncnc(N4CCN(C)CC4)c3CC2)nc1` it was -1.13%. With `O=C1CCCC2=C1C(c1ccco1)C1C(=O)NN=C1N2` (stereo not drawn), the cytotoxicity at 10 µM was 2.1%.

The values are drawn from ChEMBL document CHEMBL4513216, “Probing the Open Global Health Chemical Diversity Library for Multistage-Active Starting Points for Next-Generation Antimalarials” (ACS Infect Dis, 2020).
